Measurements published in ChEMBL document CHEMBL1671789, “Evaluation of quinazoline analogues as glucocerebrosidase inhibitors with chaperone activity” (J Med Chem, 2011).
Numbering of substitutions follows the chain as printed. The source made the active and inactive calls.

How the values were obtained:
[1] = Inhibition of alpha-glucosidase
[2] = molecular target: T1, Lysosomal acid glucosylceramidase (Homo sapiens) (UniProt P04062)
T1 sequence (whole entry): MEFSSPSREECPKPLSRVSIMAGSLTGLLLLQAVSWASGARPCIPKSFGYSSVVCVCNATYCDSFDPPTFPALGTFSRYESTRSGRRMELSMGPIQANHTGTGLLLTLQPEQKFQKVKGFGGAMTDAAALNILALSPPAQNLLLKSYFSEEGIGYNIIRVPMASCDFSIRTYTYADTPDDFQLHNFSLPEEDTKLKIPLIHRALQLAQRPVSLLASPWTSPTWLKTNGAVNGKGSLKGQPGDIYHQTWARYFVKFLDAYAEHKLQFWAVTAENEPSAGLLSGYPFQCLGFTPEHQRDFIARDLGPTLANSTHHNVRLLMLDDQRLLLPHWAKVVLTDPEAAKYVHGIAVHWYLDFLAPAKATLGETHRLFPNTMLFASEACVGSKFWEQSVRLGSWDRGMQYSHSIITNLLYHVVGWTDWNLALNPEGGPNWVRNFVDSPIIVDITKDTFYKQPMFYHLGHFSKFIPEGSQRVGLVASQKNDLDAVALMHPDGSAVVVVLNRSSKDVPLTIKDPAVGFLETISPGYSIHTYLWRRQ

[3] = molecular target: T1, Lysosomal acid glucosylceramidase (Homo sapiens); remark: listed apart in the source
[4] = molecular target: T1, Lysosomal acid glucosylceramidase (Homo sapiens); remark: listed apart in the source
[5] = molecular target: T1, Lysosomal acid glucosylceramidase (Homo sapiens); remark: listed apart in the source
[6] = molecular target: T1, Lysosomal acid glucosylceramidase (Homo sapiens); remark: listed apart in the source
[7] = molecular target: T1, Lysosomal acid glucosylceramidase (Homo sapiens); remark: listed apart in the source
[8] = molecular target: T1, Lysosomal acid glucosylceramidase (Homo sapiens); remark: listed apart in the source
[9] = Inhibition of alpha-galactosidase
[10] = tested on: T2, Lysosomal acid glucosylceramidase (Homo sapiens), P04062 [N409S]; test: Activity at recombinant Gcase N370S mutant in human spleen homogenates assessed as hydrolysis of 4-MU-beta-D-glucose at 50 uM; type: tissue-based
T2 sequence (whole entry): T1 sequence (whole entry) with N409S
Procedure, shortened: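 Enzyme source: human spleen homogenate, 27 μg/well, in 50 mM citric acid/K2PO4 buffer pH 5 with 0.01% Tween20. Compound pin-transferred and preincubated 5 min at room temperature. Substrate 4MU-β-glc at 1 mM final, 45 min at 37 °C. Stopped with 1 M NaOH/1 M glycine pH 10. Fluorescence read at 365 nm excitation, 440 nm emission.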

[11] = molecular target: T1, Lysosomal acid glucosylceramidase (Homo sapiens); test: Binding affinity to recombinant Gcase assessed as change in melting temperature at 300 uM by fluorescence thermal shift technique
Procedure, shortened: (§1)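 Differential scanning fluorometry on recombinant wild-type GC at 2 μM final with SYPRO Orange, in 150 mM phosphate/citrate pH 4.8. 12-point DMSO dilution series, final 0.1–600 μM, 2% DMSO final; DMSO-only control. Heated 20 to 95 °C at 0.1 °C/s. Fluorescence read at 490 nm excitation, 575 nm emission. Tm derived from melt curves; shift is relative to the protein-only control.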

[12] = molecular target: T1, Lysosomal acid glucosylceramidase (Homo sapiens); test: Increase of GCase trafficking to lysosomes in human fibroblast cells assessed as colocalization of Gcase with Lamp2 at 10 uM after 5 days by immunofluorescence method; type: cell-based
Procedure, shortened: (§2)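 Primary dermal fibroblasts from N370S/N370S Gaucher patients and a control, in chamber slides. Compounds given for five days, range 1 nM to 25 μM. Cells fixed in 3% paraformaldehyde and permeabilized with 0.1% Triton-X. Stained with rabbit anti-GCase R386 (1:500) and mouse anti-LAMP1 or LAMP-2 (1:100), then Alexa-conjugated secondaries and DAPI. Imaged by confocal microscopy for GC/LAMP2 colocalization.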

[13] = tested on: T2, Lysosomal acid glucosylceramidase (Homo sapiens), P04062 [N409S]; test: Increase of GCase N370S mutant trafficking to lysosomes in human fibroblast cells assessed as colocalization of Gcase with Lamp2 at 10 uM after 5 days by immunofluorescence method; type: cell-based; procedure, shortened: as §2
[14] = molecular target: T1, Lysosomal acid glucosylceramidase (Homo sapiens); test: Binding affinity to recombinant Gcase assessed as change in melting temperature at 400 uM by fluorescence thermal shift technique; procedure, shortened: as §1
[15] = molecular target: T1, Lysosomal acid glucosylceramidase (Homo sapiens); test: Binding affinity to recombinant Gcase assessed as change in melting temperature at 500 uM by fluorescence thermal shift technique; procedure, shortened: as §1
[16] = molecular target: T1, Lysosomal acid glucosylceramidase (Homo sapiens); test: Increase of GCase trafficking to lysosomes in human fibroblast cells assessed as colocalization of Gcase with Lamp2 at 5 uM after 5 days by immunofluorescence method; type: cell-based; procedure, shortened: as §2
[17] = tested on: T2, Lysosomal acid glucosylceramidase (Homo sapiens), P04062 [N409S]; test: Increase of GCase N370S mutant trafficking to lysosomes in human fibroblast cells assessed as colocalization of Gcase with Lamp2 at 5 uM after 5 days by immunofluorescence method; type: cell-based; procedure, shortened: as §2
[18] = molecular target: T1, Lysosomal acid glucosylceramidase (Homo sapiens); test: Binding affinity to recombinant Gcase assessed as change in melting temperature at 600 uM by fluorescence thermal shift technique; procedure, shortened: as §1

Row | SMILES | Activity [1] | Activity [9] | Activity [10] | other results
1 | Cc1ccc(S(=O)(=O)N2CCN(c3nc(-c4cccs4)nc4ccccc34)CC2)cc1 | inactive | inactive | – | ΔTm [2]: 9.89 °C; ΔTm [3]: -0.09 °C; ΔTm [4]: 5.18 °C; ΔTm [5]: 11 °C; ΔTm [6]: 0.84 °C; ΔTm [7]: 0.03 °C; ΔTm [8]: -1.4 °C
2 | Cc1ccc(S(=O)(=O)N2CCN(c3nc(C(N)=O)nc4ccccc34)CC2)cc1 | inactive | inactive | inactive | –
3 | CN1CCN(c2nc(-c3cccs3)nc3ccccc23)CC1 | inactive | inactive | inactive | –
4 | O=S(=O)(c1ccc(F)cc1)N1CCN(c2nc(-c3ccc(F)cc3)nc3cc(Cl)ccc23)CC1 | inactive | inactive | inactive | –
5 | CCCN1CCN(c2nc(-c3cccs3)nc3ccccc23)CC1 | inactive | inactive | inactive | –
6 | O=S(=O)(c1ccc2ccccc2c1)N1CCN(c2nc(-c3cccs3)nc3ccccc23)CC1 | inactive | inactive | – | ΔTm [11]: 19.8 °C; ΔTm [2]: 14.5 °C; Activity [12]: Active; ΔTm [3]: -0.19 °C; ΔTm [4]: 10.8 °C; Activity [13]: Active; ΔTm [14]: 19.9 °C; ΔTm [5]: 17.3 °C; ΔTm [6]: 4.35 °C; ΔTm [7]: -1.33 °C; ΔTm [8]: 1.6 °C
7 | O=S(=O)(c1ccc(Cl)cc1)N1CCN(c2nc(-c3cccc(Br)c3)nc3ccccc23)CC1 | inactive | inactive | inactive | –
8 | O=S(=O)(c1ccc2c(c1)OCCO2)N1CCN(c2nc(-c3cccs3)nc3ccccc23)CC1 | inactive | inactive | – | ΔTm [11]: 22.8 °C; ΔTm [15]: 23.4 °C; ΔTm [2]: 19.3 °C; Activity [16]: Active; Activity [17]: Active; ΔTm [3]: 0.24 °C; ΔTm [4]: 13.3 °C; ΔTm [14]: 22.8 °C; ΔTm [5]: 20.7 °C; ΔTm [6]: 11.7 °C; ΔTm [7]: 0.37 °C; ΔTm [18]: 24.3 °C; ΔTm [8]: 5.39 °C
9 | O=S(=O)(c1ccccc1)N1CCN(c2nccc(-c3cccs3)n2)CC1 | inactive | inactive | inactive | –
10 | COc1ccccc1S(=O)(=O)N1CCN(c2nc(-c3cccs3)nc3ccccc23)CC1 | inactive | inactive | – | ΔTm [11]: 7.48 °C; ΔTm [15]: 7.69 °C; ΔTm [2]: 3.97 °C; Activity [16]: Active; Activity [17]: Active; ΔTm [3]: 0.55 °C; ΔTm [4]: -0.76 °C; ΔTm [14]: 8.09 °C; ΔTm [5]: 6.86 °C; ΔTm [6]: -0.01 °C; ΔTm [7]: 0.6 °C
11 | Cc1ccc(S(=O)(=O)N2CCC(c3nc(-c4cccs4)nc4ccccc34)CC2)cc1 | inactive | inactive | inactive | –
12 | O=S(=O)(c1ccccc1)N1CCN(c2nc(-c3ccc(F)cc3)nc3cc(Cl)ccc23)CC1 | inactive | inactive | inactive | –
13 | O=S(=O)(c1ccc(F)cc1)N1CCN(c2nc(-c3ccccc3)nc3cc(Cl)ccc23)CC1 | inactive | inactive | inactive | –
14 | Cc1ccc(S(=O)(=O)N2CCN(c3nc(-c4ccc(F)cc4)nc4cc(Cl)ccc34)CC2)cc1 | inactive | inactive | inactive | –
15 | O=S(=O)(c1ccc(Cl)cc1)N1CCN(c2nc(-c3ccc(F)cc3)nc3cc(Cl)ccc23)CC1 | inactive | inactive | inactive | –
16 | OC[C@H]1CNC[C@@H](O)[C@@H]1O | inactive | inactive | – | ΔTm [11]: 8.98 °C; ΔTm [15]: 8.75 °C; ΔTm [2]: 7.94 °C; Activity [12]: Active; ΔTm [3]: 1.16 °C; ΔTm [4]: 6.72 °C; Activity [13]: Active; ΔTm [14]: 9.56 °C; ΔTm [5]: 8.25 °C; ΔTm [6]: 5.5 °C; ΔTm [7]: 0.4 °C
17 | Cc1ccc(S(=O)(=O)N2CCN(c3nc(-c4ncccn4)nc4ccccc34)CC2)cc1 | inactive | inactive | inactive | –
18 | O=S(=O)(c1ccc(Cl)cc1)N1CCN(c2nc(-c3ccc(Cl)cc3)nc3ccccc23)CC1 | inactive | inactive | inactive | –
19 | Cc1ccc(S(=O)(=O)N2CCN(c3nc(-c4cncnc4)nc4ccccc34)CC2)cc1 | inactive | inactive | inactive | –
20 | Cc1ccc(-c2nc(N3CCN(S(=O)(=O)c4ccc(F)cc4)CC3)c3ccc(Cl)cc3n2)cc1 | inactive | inactive | inactive | –
